Data published in ChEMBL document CHEMBL1125618, “Studies on (H(+)-K+)-ATPase inhibitors of gastric acid secretion. Prodrugs of 2-[(2-pyridinylmethyl)sulfinyl]benzimidazole proton-pump inhibitors” (J Med Chem, 1991).
Active and inactive are the calls of the source. No cut-off for these calls is given here.

Assays:
[1] = target: T1, Potassium-transporting ATPase (Rattus norvegicus) (UniProt P09626+P18598); test: Inhibitory activity was evaluated by measuring the inhibition of isolated rat H+/K+ ATPase at a concentration of 10 mg/kg; type: organism-based; design: dose 10 mg/kg
Outline: (§1)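 Male Sprague-Dawley rats (~230 g), fasted 16 h without food or water in restraining cages. Compound in 1 mL isotonic saline with 25% ethanol, given sc or by gavage. Killed 3 h later. Fundic mucosa pooled from four rats per treatment, homogenized, microsomes isolated at 170000g. K+-stimulated ATPase assayed as for hog enzyme. ED50 from at least five doses, each in triplicate.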

Oryctolagus cuniculus [2] = species: Oryctolagus cuniculus; test: Antisecretory effect in isolated rabbit gastric glands as measured by aminopyrine uptake; type: functional, Stomach
Outline: (§2)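 Gastric glands from male New Zealand rabbits (1.5-2.0 kg), isolated by collagenase digestion at 37 °C, pH 7.4. Incubated with compound 45 min at 37 °C with vigorous shaking. Pellet and supernatant radioactivity counted by liquid scintillation. ID50 from at least six doses, duplicate at each dose.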

[3] = target: Potassium-transporting ATPase (Sus scrofa, UniProt P19156); test: (§3) Activity was evaluated by measuring the inhibition of isolated hog H+/K+ ATPase; type: protein-complex assay
Outline: (§4)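 Hog fundic mucosa microsomes. Vesicles (30 μg) preincubated with compound at 37 °C in 40 mM Tris-acetate pH 7.4, 7 mM NH4Cl, with or without KCl. Reaction started with 2 mM ATP (final), run 10 min at 37 °C, stopped with cold TCA plus charcoal. Released inorganic phosphate measured colorimetrically. IC50 from dose-response, mean of triplicates.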

[4] = target: T1, Potassium-transporting ATPase (Rattus norvegicus); test: Activity was evaluated by measuring the inhibition of isolated rat H+/K+ ATPase at 10 mg/kg; type: organism-based; design: dose 10 mg/kg; outline: as §1
[5] = target: T1, Potassium-transporting ATPase (Rattus norvegicus); test: Inhibition of isolated rat H+/K+ ATPase.; type: protein-complex assay; outline: as §1
Oryctolagus cuniculus [6] = species: Oryctolagus cuniculus; test: Antisecretory effect in isolated rabbit gastric glands as measured by aminopyrine uptake; Inactive, 1E-4M concentration; type: functional; details: Stomach; outline: as §2
[7] = target: T1, Potassium-transporting ATPase (Rattus norvegicus); test: Inhibition of isolated rat H+/K+ ATPase at 10 mg/kg; Inactive; type: functional, organism-based; design: dose 10 mg/kg; outline: as §1
Rattus norvegicus = test: Inhibition of acid secretion was determined by the compound administered subcutaneously in rats; type: functional; details: sc
Outline: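 Pylorus-ligated (Shay) rats: female Upjohn or Charles River rats fasted 24 h, water withheld the last 18 h. Compound given once sc. Pylorus ligated under ether, then 10 mL saline sc. Gastric juice acidity titrated with 0.1 M NaOH as output (mequiv/2 or 3 h). Usually 12 controls and 5-6 rats per dose.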

Oryctolagus cuniculus [8] = species: Oryctolagus cuniculus; test: Antisecretory effect in isolated rabbit gastric glands as measured by aminopyrine uptake; no effect, 1E-4M concentration; type: functional; details: Stomach; outline: as §2
[9] = target: T2, Potassium-transporting ATPase (Sus scrofa) (UniProt P18434+P19156); test: Activity was evaluated by measuring the inhibition of isolated hog H+/K+ ATPase at concentration of 5E-4; type: protein-complex assay; outline: as §4
[10] = target: T2, Potassium-transporting ATPase (Sus scrofa); test: as §3; type: protein-complex assay; details: concentration not given here; outline: as §4
[11] = target: T3, Potassium-transporting ATPase (Sus scrofa, UniProt P18434+P19156); test: Activity was evaluated by measuring the inhibition of isolated hog H+/K+ ATPase; No effect at 5E-4; type: protein-complex assay; outline: as §4
[12] = target: T1, Potassium-transporting ATPase (Rattus norvegicus); test: Activity was evaluated by measuring the inhibition of isolated rat H+/K+ ATPase; no effect, 10 mg/kg sc
[13] = test system: Potassium-transporting ATPase (Rattus norvegicus); test: Activity was evaluated by measuring the inhibition of isolated rat H+/K+ ATPase at 10 mg/kg; Inactive
[14] = target: T3, Potassium-transporting ATPase; test: Activity was evaluated by measuring the inhibition of isolated hog H+/K+ ATPase; No effect; type: protein-complex assay; outline: as §4
[15] = target: T1, Potassium-transporting ATPase (Rattus norvegicus); test: Activity administered subcutaneously was evaluated by measuring the inhibition of isolated rat H+/K+ ATPase; type: protein-complex assay; outline: as §1
[16] = target: T1, Potassium-transporting ATPase (Rattus norvegicus); test: Activity was evaluated by measuring the inhibition of isolated rat H+/K+ ATPase, sc; type: protein-complex assay; outline: as §1

Sequence of Potassium-transporting ATPase (Sus scrofa, UniProt P19156) (P18434 whole entry): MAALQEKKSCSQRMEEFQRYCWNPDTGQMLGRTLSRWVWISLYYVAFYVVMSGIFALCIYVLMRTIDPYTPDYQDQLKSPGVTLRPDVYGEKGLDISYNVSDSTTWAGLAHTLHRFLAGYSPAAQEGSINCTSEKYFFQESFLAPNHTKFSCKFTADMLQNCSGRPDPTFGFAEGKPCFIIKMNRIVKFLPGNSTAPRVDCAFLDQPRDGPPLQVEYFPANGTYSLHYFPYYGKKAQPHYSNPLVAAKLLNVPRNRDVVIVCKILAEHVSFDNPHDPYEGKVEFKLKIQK
Sequence of Potassium-transporting ATPase (Sus scrofa, UniProt P19156) (P19156 whole entry): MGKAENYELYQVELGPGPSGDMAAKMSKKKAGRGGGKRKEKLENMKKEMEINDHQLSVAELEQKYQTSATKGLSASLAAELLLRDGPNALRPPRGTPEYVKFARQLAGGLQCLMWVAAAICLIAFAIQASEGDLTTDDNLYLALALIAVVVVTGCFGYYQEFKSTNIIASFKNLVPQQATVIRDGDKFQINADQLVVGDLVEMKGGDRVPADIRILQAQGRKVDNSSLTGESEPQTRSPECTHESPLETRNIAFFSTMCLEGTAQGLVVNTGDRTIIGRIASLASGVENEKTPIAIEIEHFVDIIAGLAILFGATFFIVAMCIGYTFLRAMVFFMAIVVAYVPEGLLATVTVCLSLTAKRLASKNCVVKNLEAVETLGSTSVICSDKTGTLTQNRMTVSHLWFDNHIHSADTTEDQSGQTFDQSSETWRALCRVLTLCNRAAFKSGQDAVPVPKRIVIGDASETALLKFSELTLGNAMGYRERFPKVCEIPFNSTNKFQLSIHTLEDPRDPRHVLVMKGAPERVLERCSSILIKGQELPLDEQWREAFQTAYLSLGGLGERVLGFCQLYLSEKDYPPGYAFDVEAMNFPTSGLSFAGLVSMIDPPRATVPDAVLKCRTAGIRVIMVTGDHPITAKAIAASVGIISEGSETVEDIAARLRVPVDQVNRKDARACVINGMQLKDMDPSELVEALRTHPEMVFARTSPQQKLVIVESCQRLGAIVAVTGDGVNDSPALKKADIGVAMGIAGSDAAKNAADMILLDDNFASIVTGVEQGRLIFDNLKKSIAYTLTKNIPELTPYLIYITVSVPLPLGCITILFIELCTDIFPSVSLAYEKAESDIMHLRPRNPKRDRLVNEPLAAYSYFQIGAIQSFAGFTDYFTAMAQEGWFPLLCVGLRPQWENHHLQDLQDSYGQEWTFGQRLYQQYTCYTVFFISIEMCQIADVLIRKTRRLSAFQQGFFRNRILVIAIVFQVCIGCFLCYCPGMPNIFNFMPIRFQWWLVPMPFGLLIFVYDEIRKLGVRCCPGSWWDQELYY
T3 sequence (P18434 whole entry): as the sequence (P18434 whole entry) above
T3 sequence (P19156 whole entry): as the sequence (P19156 whole entry) above

| Compound | IC50 [3] [µM] | ED50 [5] [mg/kg] | ID50 (Oryctolagus cuniculus [2]) [M] | also measured |
| --- | --- | --- | --- | --- |
| CC(OC(=O)C(C)(C)C)n1c([S+]([O-])Cc2ccccn2)nc2ccccc21 (stereo in doubt; 30b) [listing 1 of 2 here] |  |  |  | inhibition [1]: 40% |
| [O-][S+](Cc1ccccn1)c1nc2ccccc2n1CCN1CCOCC1 (stereo not given) |  |  |  | ID50 (Oryctolagus cuniculus [6]): inactive |
| CC(C)C(=O)OCn1c([S+]([O-])Cc2ccccn2)nc2ccccc21 (stereo not given) |  | 4 | 3e-05 |  |
| [O-][N+]1(Cn2c(SCc3ccccn3)nc3ccccc32)CCOCC1 |  |  |  | ID50 (Oryctolagus cuniculus [6]): inactive; ED50 [7]: inactive |
| CCSc1ccnc(C[S+]([O-])c2nc3ccccc3[nH]2)c1C (stereo not given) [DISUPRAZOLE] | 20 | 1 | 1e-07 | ED50 (Rattus norvegicus): < 1 mg/kg |
| CC(=O)OC(C)n1c([S+]([O-])Cc2ccccn2)nc2ccccc21 (stereo in doubt; 18b) |  |  |  | ID50 (Oryctolagus cuniculus [8]): inactive |
| CCSc1ccnc(CSc2nc3ccccc3n2CC2CO2)c1C (stereo not given) |  |  | 8e-05 | ED50 [7]: inactive |
| COc1c(C)cnc(C[S+]([O-])c2nc3ccccc3[nH]2)c1C (stereo not given) | 20 |  | 2e-07 |  |
| CCCCCCCC(=O)OCn1c([S+]([O-])Cc2ccccn2)nc2ccccc21 (stereo not given) |  | 9 | 2e-05 |  |
| [O-][S+](Cc1ccccn1)c1nc2ccccc2[nH]1 (stereo not given) [TIMOPRAZOLE] |  | 4 | 2e-05 | inhibition [10]: 27%; ED50 (Rattus norvegicus): 2.5 mg/kg |
| COc1c(C)cnc(C[S+]([O-])c2nc3ccccc3n2CCN2CCOCC2)c1C (stereo not given) | 1000 |  | 7e-05 | ED50 [7]: inactive |
| CC(OC(=O)c1ccccc1)n1c([S+]([O-])Cc2ccccn2)nc2ccccc21 (stereo in doubt; 29a) [listing 1 of 2 here] | 400 |  | 4e-05 |  |
| CCSc1ccnc(C[S+]([O-])c2nc3ccccc3n2COC(=O)c2ccccc2)c1C (stereo not given) |  |  | 1.5e-06 | IC50 [11]: Not Active; inhibition [1]: 30% |
| CC(OC(=O)C(C)(C)C)n1c([S+]([O-])Cc2ccccn2)nc2ccccc21 (stereo in doubt; 30b) [listing 2 of 2 here] |  |  | 2e-05 |  |
| COC(=O)CCC(=O)OCn1c([S+]([O-])Cc2ccccn2)nc2ccccc21 (stereo not given) |  | 7 | 2e-05 |  |
| CCSc1ccnc(C[S+]([O-])c2nc3ccccc3n2COC)c1C (stereo not given) |  |  |  | ID50 (Oryctolagus cuniculus [2]; Stomach): inactive; ED50 [7]: inactive |
| CCCCCCCCOC(=O)n1c([S+]([O-])Cc2nccc(SCC)c2C)nc2ccccc21 (stereo not given) |  |  | 1e-05 |  |

| Compound | IC50 [3] [µM] | ED50 [5] [mg/kg] | ID50 (Oryctolagus cuniculus [2]) [M] | also measured |
| --- | --- | --- | --- | --- |
| COc1ccc2[nH]c([S+]([O-])Cc3ncc(C)c(OC)c3C)nc2c1 (stereo not given) [OMEPRAZOLE] |  | 1 | 2e-07 | ED50 (Rattus norvegicus): < 1 mg/kg |
| c1ccc(CSc2nc3ccccc3n2CN2CCOCC2)nc1 |  |  |  | ID50 (Oryctolagus cuniculus [6]): inactive; ED50 [7]: inactive |
| CC(OC(=O)C(C)(C)C)n1c([S+]([O-])Cc2ccccn2)nc2ccccc21 (stereo in doubt; 30a) |  |  |  | inhibition [1]: 32%; ID50 (Oryctolagus cuniculus [8]): inactive |
| CC(=O)OC(C)n1c([S+]([O-])Cc2ccccn2)nc2ccccc21 (stereo in doubt; 18a) |  |  |  | ID50 (Oryctolagus cuniculus [8]): inactive |
| CC(OC(=O)c1ccccc1)n1c([S+]([O-])Cc2ccccn2)nc2ccccc21 (stereo in doubt; 29a) [listing 2 of 2 here] |  |  |  | inhibition [1]: 27% |
| c1ccc(CSc2nc3ccccc3n2CCN2CCOCC2)nc1 |  |  |  | ID50 (Oryctolagus cuniculus [6]): inactive; ED50 [7]: inactive |
| COc1c(C)cnc(C[S+]([O-])c2nc3ccccc3n2C(C)OC(C)=O)c1C (stereo not given) | 1500 | < 1 | 4e-07 |  |
| CCSc1ccnc(C[S+]([O-])c2nc3ccccc3n2COCCOC)c1C (stereo not given) |  |  | 1e-05 | ED50 [7]: inactive |
| CC(OC(=O)c1ccccc1)n1c([S+]([O-])Cc2ccccn2)nc2ccccc21 (stereo in doubt; 29b) |  |  |  | inhibition [1]: 35%; ID50 (Oryctolagus cuniculus [8]): inactive |
| CC(=O)OCn1c(SCc2nccc3c2CCC[S+]3[O-])nc2ccccc21 (stereo not given) |  |  |  | ED50 [13]: inactive |
| Cn1c([S+]([O-])Cc2ccccn2)nc2ccccc21 (stereo not given) |  |  | 0.001 | inhibition [10]: 18%; ED50 [7]: inactive |
| CCSc1ccnc(C[S+]([O-])c2nc3ccccc3n2CSC)c1C (stereo not given) |  |  | 9e-05 | ED50 [7]: inactive; IC50 [14]: Not Active |
| CC(C)COC(=O)OCn1c([S+]([O-])Cc2ccccn2)nc2ccccc21 (stereo not given) |  | 6 | 2e-05 |  |
| COc1c(C)cnc(C[S+]([O-])c2nc3ccccc3n2COC(C)=O)c1C (stereo not given) | 500 | 1 | 2e-07 |  |
| CC(=O)OCn1c([S+]([O-])Cc2ccccn2)nc2ccccc21 (stereo not given) | 8 |  | 0.0001 | ED50 [15]: 5 mg/kg |
| CCOC(C)n1c([S+]([O-])Cc2ccccn2)nc2ccccc21 (stereo not given) | 1000 |  |  | ED50 [16]: 5 mg/kg; ID50 (Oryctolagus cuniculus [2]; Stomach): inactive |
| CCOC(C)n1c([S+]([O-])Cc2ncc(C)c(OC)c2C)nc2ccccc21 (stereo not given) | 1500 | 1 | 1e-06 |  |

Further lines, with some results ahead:

| IC50 [3] [µM] | ED50 [5] [mg/kg] | Compound | ID50 (Oryctolagus cuniculus [2]) [M] | also measured |
| --- | --- | --- | --- | --- |
| 10 |  | CCSc1ccnc(C[S+]([O-])c2nc3ccccc3n2C(=O)OCCCl)c1C (stereo not given) | 2e-06 | inhibition [4]: 40% |
| 20 | 5 | CCSc1ccnc(C[S+]([O-])c2nc3ccccc3n2C(=O)Oc2ccccc2)c1C (stereo not given) | 1.5e-06 |  |
| 30 |  | CCSc1ccnc(C[S+]([O-])c2nc3ccccc3n2CCN2CCCCC2)c1C (stereo not given) | 2e-05 | ED50 [7]: inactive |
| 1000 |  | CCOCCn1c([S+]([O-])Cc2nccc(SCC)c2C)nc2ccccc21 (stereo not given) | 2e-06 | ED50 [7]: inactive |
| 200 | 1.5 | CCOC(C)n1c([S+]([O-])Cc2nccc(SCC)c2C)nc2ccccc21 (stereo not given) | 5e-07 |  |
|  | 2 | CCSc1ccnc(C[S+]([O-])c2nc3ccccc3n2C(C)OC(C)=O)c1C (stereo in doubt; 19b) |  |  |
|  | 5 | CCSc1ccnc(C[S+]([O-])c2nc3ccccc3n2COC(=O)C(C)(C)C)c1C (stereo not given) | 5e-06 | inhibition [9]: 30% |
| 20 |  | CCSc1ccnc(C[S+]([O-])c2nc3ccccc3n2C(=O)OCc2ccc([N+](=O)[O-])cc2)c1C (stereo not given) | 1.5e-06 | inhibition [4]: 44% |
| > 1000 |  | CCSc1ccnc(C[S+]([O-])c2nc3ccccc3n2CSc2ccccc2)c1C (stereo not given) | 8e-06 | ED50 [7]: inactive |
| 30 | 10 | C=COC(=O)n1c([S+]([O-])Cc2nccc(SCC)c2C)nc2ccccc21 (stereo not given) | 1.5e-06 |  |
|  | 10 | CCSc1ccnc(C[S+]([O-])c2nc3ccccc3n2C(=O)OC(C)C)c1C (stereo not given) | 1.5e-05 |  |
| 20 |  | CCOC(=O)n1c([S+]([O-])Cc2nccc(SCC)c2C)nc2ccccc21 (stereo not given) | 2e-06 | inhibition [4]: 61% |
| 20 |  | CCSc1ccnc(C[S+]([O-])c2nc3ccccc3n2C(=O)OCc2ccccc2)c1C (stereo not given) | 1.5e-06 | inhibition [4]: 40% |
| 10 |  | CCSc1ccnc(C[S+]([O-])c2nc3ccccc3n2C(=O)OC(C)(C)C(Cl)(Cl)Cl)c1C (stereo not given) | 5e-05 | ED50 [12]: inactive |
| 400 | 2 | CCSc1ccnc(C[S+]([O-])c2nc3ccccc3n2COC(C)=O)c1C (stereo not given) | 3e-07 |  |
|  | 2 | CCSc1ccnc(C[S+]([O-])c2nc3ccccc3n2C(C)OC(C)=O)c1C (stereo in doubt; 19a) |  |  |
| 5 | 5 | CCSc1ccnc(C[S+]([O-])c2nc3ccccc3n2C(=O)OCC(C)C)c1C (stereo not given) | 4e-06 |  |
